# Source: article PMC3383025 (Molecular Cancer Therapeutics, 2009)
# Several values for one entry are separate records, joined by “and”; a condition that tells them apart may be missing. Identical values can stand only once. Like-named read-outs stand apart in the source and are kept apart here.
# What was measured:
# LNCaP = assay: Clonogenic survival assay; format: cell-based, human; settings: for Killing ability LD50: loss of 50% clonogenic ability after 48 h exposure; for CC50: read-out: Cell death of LNCaP LC50
# LAPC-4 = assay: Clonogenic survival assay; format: cell-based, human; settings: loss of 50% clonogenic ability after 48 h exposure
# AR protein = assay: Western blot analysis of AR protein; format: cell-based, human; settings: LNCaP cells; for AR Protein (% of control): after 24 h of exposure to 1 µmol/L
# MDA-PC-2b = assay: Clonogenic survival assay; format: cell-based, human; settings: loss of 50% clonogenic ability after 48 h exposure
# CWR22Rv1 = assay: Clonogenic survival assay; format: cell-based, human; settings: loss of 50% clonogenic ability after 48 h exposure
# [1] = cited from earlier work
# VCaP = assay: Clonogenic survival assay; format: cell-based, human; settings: loss of 50% clonogenic ability after 48 h exposure
# LNCaP cells [2] = assay: Intracellular free Ca+2; format: cell-based, human; settings: for Intracellular free calcium: 10 min after exposure to 1 µmol/L, starting concentration ~40 nmol/L
# [3] = system: IRE1-dependent XBP-1 processing; assay: ER stress: IRE1-dependent XBP-1/venus processing, fluorescent cells; format: cell-based, human
# total protein synthesis = assay: Total protein synthesis, S35-methionine incorporation; format: cell-based, human; settings: LNCaP; at 24 hours post-TG exposure
# Summary of the method: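 LNCaP cells were treated for 6 or 24 h (1 µmol/L test compound) and labelled with S³⁵-methionine for 30 min before lysis. Incorporation was measured as TCA-precipitable counts and expressed per cell as percent of incorporation in exponentially growing untreated cells.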
# [4] = system: AR-specific protein synthesis; format: cell-based, human
# Summary of the method: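 LNCaP cells exposed to 1 µmol/L test compound for 6 or 24 h, then pulsed with S³⁵-methionine for 30 min before lysis. AR was immunoprecipitated from an aliquot of the labelled total protein with N-20 anti-AR antibody and Protein-A agarose beads, then Western blotted. AR-associated radioactivity was captured on X-ray film and quantitated by imaging.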
# [5] = molecular target: rabbit skeletal muscle SERCA pump (Oryctolagus cuniculus, UniProt P04191); assay: SERCA pump activity inhibition; format: biochemical
# Chain of rabbit skeletal muscle SERCA pump (P04191 1-994 isoform P04191-2): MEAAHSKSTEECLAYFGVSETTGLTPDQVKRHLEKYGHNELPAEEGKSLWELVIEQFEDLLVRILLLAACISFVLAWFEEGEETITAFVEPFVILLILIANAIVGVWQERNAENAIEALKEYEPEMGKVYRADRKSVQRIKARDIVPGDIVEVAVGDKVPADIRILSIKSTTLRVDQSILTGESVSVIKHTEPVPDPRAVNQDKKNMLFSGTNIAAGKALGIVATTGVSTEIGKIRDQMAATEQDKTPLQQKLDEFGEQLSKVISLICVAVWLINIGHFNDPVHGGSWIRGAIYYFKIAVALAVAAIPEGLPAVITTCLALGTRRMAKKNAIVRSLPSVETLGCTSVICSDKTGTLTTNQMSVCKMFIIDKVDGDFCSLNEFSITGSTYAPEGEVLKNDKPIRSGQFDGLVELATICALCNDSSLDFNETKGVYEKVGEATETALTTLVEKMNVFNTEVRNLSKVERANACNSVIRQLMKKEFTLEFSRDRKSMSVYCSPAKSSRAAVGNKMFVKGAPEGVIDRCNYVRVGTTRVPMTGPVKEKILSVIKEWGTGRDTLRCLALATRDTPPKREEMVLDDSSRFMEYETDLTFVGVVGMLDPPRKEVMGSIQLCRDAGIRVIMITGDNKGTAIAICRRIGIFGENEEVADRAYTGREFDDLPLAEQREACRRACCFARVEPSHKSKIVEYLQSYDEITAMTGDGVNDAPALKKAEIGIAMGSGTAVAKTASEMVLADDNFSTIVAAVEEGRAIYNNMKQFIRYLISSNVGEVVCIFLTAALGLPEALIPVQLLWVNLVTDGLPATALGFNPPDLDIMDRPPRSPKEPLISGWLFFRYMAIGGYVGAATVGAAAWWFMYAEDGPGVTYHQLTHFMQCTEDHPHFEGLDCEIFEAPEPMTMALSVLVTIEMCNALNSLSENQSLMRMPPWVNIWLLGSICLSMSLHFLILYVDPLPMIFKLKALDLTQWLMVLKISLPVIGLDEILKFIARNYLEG
# LNCaP cells [6] = assay: Percentage of cells in cycle, Ki67 flow cytometry; format: cell-based, human; settings: TG exposure, untreated 91% ± 2%
# [7] = system: androgen ablation refractory human prostate cancer lines; assay: Clonogenic survival assay, each of the five lines; format: cell-based; settings: LNCaP, LAPC-4, VCaP, MDA-PCa-2b, CWR22Rv1
# Summary of the method: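 Clonogenic survival of each prostate cancer line after 48 h exposure to a concentration series of test compound. LD₅₀ is the nmol/L concentration causing 50% loss of clonogenic ability.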
# AR mRNA = AR mRNA by reverse transcription-PCR; format: cell-based, human; settings: LNCaP, LAPC-4 and CWR22Rv1 cells; 1 µmol/L TG, various times
# LNCaP cells [8] = settings: over the next 18 to 36 hours after return to baseline; cited from earlier work
Molecule,Killing ability LD50 (LNCaP; LNCaP),CC50 (LNCaP; after 48 h of exposure),Killing ability LD50 (LAPC-4),AR Protein (% of control) (AR protein),Killing ability LD50 (MDA-PC-2b),Killing ability LD50 (CWR22Rv1),host toxicity on systemic administration [1],Killing ability LD50 (VCaP),Intracellular free calcium (LNCaP cells [2]),further results
"C/C=C(/C)C(=O)O[C@H]1C(C)=C2[C@H]([C@@H]1OC(=O)CCCCCCC)[C@@](C)(OC(C)=O)C[C@H](OC(=O)CCCCCCCCCCCN)[C@@]1(O)[C@H]2OC(=O)[C@@]1(C)O [Analog 12ADT, 8-O-(12-dodecanyl)-8-O-debutanoyl TG]",55 ± 12 nmol/L,55 ± 12 nM,80 ± 19 nmol/L,14 ± 3 % of control,95 ± 35 nmol/L,85 ± 27 nmol/L,cannot be given systemically without host toxicity,67 ± 25 nmol/L,369 ± 23 nmol/L,–
"C/C=C(/C)C(=O)O[C@H]1C(C)=C2[C@H]([C@@H]1OC(=O)CCCCCCC)[C@@](C)(OC(C)=O)C[C@H](OC(=O)CCCCCCCCCCCNC(=O)C[C@H](N)C(=O)O)[C@@]1(O)[C@H]2OC(=O)[C@@]1(C)O [Analog D12ADT, asparty-12ADT]",40 ± 12 nmol/L,40 ± 12 nM,55 ± 9 nmol/L,11 ± 6 % of control,51 ± 12 nmol/L,39 ± 7 nmol/L,–,70 ± 18 nmol/L,385 ± 40 nmol/L,–
"C/C=C(/C)C(=O)O[C@H]1C(C)=C2[C@H]([C@@H]1OC(=O)CCCCCCC)[C@@](C)(OC(C)=O)C[C@H](OC(=O)CCC)[C@@]1(O)[C@H]2OC(=O)[C@@]1(C)O [TG, Thapsigargin, reference compound]",10 nmol/L and 10 ± 5 nmol/L,–,25 ± 6 nmol/L,10 ± 2 % of control,43 ± 12 nmol/L,38 ± 9 nmol/L,cannot be given systemically without host toxicity,20 ± 7 nmol/L,441 ± 35 nmol/L,"CC50 (LNCaP; Homo sapiens, LNCaP, 48 h): 10 ± 5 nM; depletion of AR protein (AR protein; by 24 hours of TG exposure): 90%; percent of fluorescent (ER-stressed) cells ([3]; XBP-1/venus-transfected LNCaP and CWR22Rv1, 500 µmol/L TG, by 24 hours): > 80%; inhibition of general protein synthesis (total protein synthesis): > 60%; decrease in rate of AR-specific protein synthesis ([4]; LNCaP cells, 1 µmol/L TG): > 90%; inhibition of AR-specific protein synthesis ([4]; LNCaP, at 24 hours post-TG exposure): > 90%; IC50 [5]: 13 ± 2 nM; Ki67+ cells (LNCaP cells [6]; 24 hours): 25% ± 8%; Ki67+ cells (LNCaP cells [6]; 48 hours): > 10%; LD50 for each of the lines [7]: < 100 nmol/L; initial increase in Cai (LNCaP cells [2]; from ~40 nmol/L, within minutes): > 300 nmol/L; change in AR mRNA (AR mRNA): no change; delayed sustained increase in Cai (LNCaP cells [8]): > 1 µmol/L"
alanyl-12ADT [Analog A12ADT],8 ± 4 nmol/L,8 ± 4 nM,28 ± 7 nmol/L,15 ± 4 % of control,40 ± 6 nmol/L,38 ± 11 nmol/L,–,23 ± 9 nmol/L,410 ± 45 nmol/L,–
leucyl-12ADT [Analog L12ADT],14 ± 8 nmol/L,14 ± 8 nM,32 ± 9 nmol/L,8 ± 4 % of control,42 ± 5 nmol/L,34 ± 16 nmol/L,–,25 ± 11 nmol/L,414 ± 44 nmol/L,"cells with IRE1-dependent XBP-1 processing (flow cytometric GFP) ([3]; LNCaP, 500 nmol/L, within 24 h): all cells"
